# Measurements taken from publication PMC3616288 (The EMBO Journal, 2013).
# T1: α‐COP (Schizosaccharomyces pombe, UniProt Q96WV5, F197K/I192K/L181K/L185K/L196K)
# T1 sequence (Q96WV5 1-327 L181K/L185K/I192K/L196K/F197K): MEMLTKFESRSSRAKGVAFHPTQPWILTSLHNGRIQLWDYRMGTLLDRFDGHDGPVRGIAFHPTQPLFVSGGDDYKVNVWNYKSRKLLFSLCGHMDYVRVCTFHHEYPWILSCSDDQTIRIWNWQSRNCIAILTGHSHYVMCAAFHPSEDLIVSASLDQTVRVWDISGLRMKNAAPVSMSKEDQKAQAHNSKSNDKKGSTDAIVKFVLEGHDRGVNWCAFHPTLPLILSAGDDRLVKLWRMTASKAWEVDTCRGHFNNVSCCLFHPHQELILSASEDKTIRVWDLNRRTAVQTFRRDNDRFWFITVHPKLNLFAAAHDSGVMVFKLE
# T2: β′‐COP (Saccharomyces cerevisiae, UniProt P41811)
# T2 sequence (P41811 1-814): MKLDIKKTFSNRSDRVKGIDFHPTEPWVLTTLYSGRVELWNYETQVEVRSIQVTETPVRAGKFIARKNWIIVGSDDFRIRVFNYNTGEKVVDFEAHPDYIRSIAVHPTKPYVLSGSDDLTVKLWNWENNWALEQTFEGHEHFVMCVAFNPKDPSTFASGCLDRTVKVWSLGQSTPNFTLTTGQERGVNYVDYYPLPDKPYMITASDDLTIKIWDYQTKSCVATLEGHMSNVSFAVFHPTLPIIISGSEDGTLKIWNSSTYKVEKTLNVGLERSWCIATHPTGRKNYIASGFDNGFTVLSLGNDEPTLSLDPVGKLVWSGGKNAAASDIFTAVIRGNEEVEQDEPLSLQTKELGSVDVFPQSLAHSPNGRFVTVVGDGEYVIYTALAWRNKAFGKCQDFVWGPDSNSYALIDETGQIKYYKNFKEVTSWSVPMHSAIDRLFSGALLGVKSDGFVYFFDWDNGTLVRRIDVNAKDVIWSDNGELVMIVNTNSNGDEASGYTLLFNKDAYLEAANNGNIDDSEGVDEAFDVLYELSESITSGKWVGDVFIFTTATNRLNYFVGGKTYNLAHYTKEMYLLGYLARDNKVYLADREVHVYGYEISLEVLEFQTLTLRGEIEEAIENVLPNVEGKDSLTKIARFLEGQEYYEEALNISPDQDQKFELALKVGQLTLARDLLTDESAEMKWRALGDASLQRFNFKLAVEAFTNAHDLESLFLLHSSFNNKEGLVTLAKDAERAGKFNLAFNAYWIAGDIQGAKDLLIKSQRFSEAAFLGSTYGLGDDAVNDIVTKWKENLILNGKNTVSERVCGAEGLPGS
# T2 sequence (P53622 642-818 partner limits assumed): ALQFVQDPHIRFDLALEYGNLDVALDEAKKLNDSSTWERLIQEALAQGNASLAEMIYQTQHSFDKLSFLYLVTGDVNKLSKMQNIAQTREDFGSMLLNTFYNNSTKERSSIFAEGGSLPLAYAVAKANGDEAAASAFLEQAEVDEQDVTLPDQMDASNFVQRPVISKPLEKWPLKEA
# T3: S. cerevisiae α-COP(1–818)/β′-COP(651–814) dimer (S. cerevisiae, UniProt P53622 1-818; P41811 651-814)
# T3 sequence (looked up) 1: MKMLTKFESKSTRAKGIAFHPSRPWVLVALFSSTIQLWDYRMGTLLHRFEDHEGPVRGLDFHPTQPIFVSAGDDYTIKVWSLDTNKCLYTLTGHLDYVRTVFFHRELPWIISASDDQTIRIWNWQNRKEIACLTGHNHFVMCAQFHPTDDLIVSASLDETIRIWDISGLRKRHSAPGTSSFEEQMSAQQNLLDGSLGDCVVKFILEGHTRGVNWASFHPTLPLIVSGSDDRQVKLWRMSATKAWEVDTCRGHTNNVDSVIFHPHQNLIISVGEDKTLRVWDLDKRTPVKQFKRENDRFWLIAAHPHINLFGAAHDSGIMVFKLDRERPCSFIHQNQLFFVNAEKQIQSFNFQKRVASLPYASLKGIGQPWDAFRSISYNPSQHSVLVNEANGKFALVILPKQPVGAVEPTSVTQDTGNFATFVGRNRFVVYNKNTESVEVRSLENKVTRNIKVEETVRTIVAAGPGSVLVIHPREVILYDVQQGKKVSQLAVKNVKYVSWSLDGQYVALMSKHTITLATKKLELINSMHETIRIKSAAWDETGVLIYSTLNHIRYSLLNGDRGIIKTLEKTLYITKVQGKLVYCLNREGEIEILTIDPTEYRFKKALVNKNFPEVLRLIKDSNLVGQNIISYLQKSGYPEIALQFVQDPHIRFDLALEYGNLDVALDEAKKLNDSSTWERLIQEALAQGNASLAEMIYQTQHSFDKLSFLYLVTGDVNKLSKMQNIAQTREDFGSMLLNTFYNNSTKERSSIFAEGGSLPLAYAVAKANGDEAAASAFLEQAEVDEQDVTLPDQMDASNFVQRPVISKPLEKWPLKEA
# T3 sequence (looked up) 2: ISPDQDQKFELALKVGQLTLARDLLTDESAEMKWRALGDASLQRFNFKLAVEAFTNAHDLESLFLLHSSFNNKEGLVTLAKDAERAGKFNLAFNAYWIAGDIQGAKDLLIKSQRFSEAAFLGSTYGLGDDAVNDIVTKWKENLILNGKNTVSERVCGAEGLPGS
# T4: S. cerevisiae β′-COP(1–814)/α-COP(642–818) dimer (S. cerevisiae, UniProt P41811 1-814; P53622 642-818)
# T4 sequence (looked up) 1: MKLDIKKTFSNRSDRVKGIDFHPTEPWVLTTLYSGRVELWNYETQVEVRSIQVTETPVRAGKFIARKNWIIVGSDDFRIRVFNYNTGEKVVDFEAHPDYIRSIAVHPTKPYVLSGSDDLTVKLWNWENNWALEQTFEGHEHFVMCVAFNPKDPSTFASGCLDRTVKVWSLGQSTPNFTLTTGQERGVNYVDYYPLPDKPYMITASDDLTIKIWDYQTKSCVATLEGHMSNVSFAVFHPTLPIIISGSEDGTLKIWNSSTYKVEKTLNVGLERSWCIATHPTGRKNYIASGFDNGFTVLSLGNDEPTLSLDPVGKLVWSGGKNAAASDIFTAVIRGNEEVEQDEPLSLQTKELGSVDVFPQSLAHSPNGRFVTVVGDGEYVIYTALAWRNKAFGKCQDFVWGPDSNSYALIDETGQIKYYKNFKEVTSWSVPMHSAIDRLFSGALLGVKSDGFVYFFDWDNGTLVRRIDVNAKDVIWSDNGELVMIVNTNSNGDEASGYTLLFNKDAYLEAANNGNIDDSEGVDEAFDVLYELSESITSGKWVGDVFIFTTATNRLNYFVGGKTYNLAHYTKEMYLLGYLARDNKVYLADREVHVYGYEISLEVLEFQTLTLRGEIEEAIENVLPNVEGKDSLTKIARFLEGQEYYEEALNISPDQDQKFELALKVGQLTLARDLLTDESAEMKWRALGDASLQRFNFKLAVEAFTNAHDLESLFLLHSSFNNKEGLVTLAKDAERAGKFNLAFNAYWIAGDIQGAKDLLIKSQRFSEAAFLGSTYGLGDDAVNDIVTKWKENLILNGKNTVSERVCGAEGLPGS
# T4 sequence (looked up) 2: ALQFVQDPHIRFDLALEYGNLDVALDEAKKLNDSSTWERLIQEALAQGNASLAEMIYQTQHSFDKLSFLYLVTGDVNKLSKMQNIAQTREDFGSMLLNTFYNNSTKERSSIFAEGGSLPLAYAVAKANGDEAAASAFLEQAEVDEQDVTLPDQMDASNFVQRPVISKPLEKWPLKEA
# T5: S. cerevisiae β′-COP N-terminal β-propeller domain (residues 1–301) (S. cerevisiae, UniProt P41811 1-301)
# T5 sequence (looked up): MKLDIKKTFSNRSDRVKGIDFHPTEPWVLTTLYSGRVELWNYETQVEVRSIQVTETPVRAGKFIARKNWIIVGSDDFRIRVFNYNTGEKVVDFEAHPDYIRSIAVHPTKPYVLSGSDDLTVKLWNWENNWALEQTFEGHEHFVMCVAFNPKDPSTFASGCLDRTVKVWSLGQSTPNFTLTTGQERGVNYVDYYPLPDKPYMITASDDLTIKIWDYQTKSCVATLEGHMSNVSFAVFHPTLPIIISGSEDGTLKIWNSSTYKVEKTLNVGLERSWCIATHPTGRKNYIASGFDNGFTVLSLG
# How the values were obtained:
# [1] = molecular target: S. cerevisiae β′-COP(1–814)/α-COP(642–818) dimer (S. cerevisiae) (UniProt P41811); experiment: ITC
# [2] = molecular target: T1, α‐COP; experiment: Isothermal calorimetry; format: binding, S. pombe; conditions: from ITC Kd values for α‐COP and β′‐COP
# How it was run: (§1)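 Synthetic peptides and protein were dialysed overnight into the same 20 mM Tris–HCl pH 7.5, 150 mM NaCl. α-COP target: quintuple-mutant S. pombe α-COP(1–327), His-Smt3-tagged, E. coli-expressed, tag cleaved. β′-COP target: S. cerevisiae β′-COP(1–814)/α-COP C-terminal fragment dimer from Hi-5 insect cells. Ratios are taken from the Kd values.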
# [3] = molecular target: T2, β′‐COP; experiment: Isothermal calorimetry; format: binding, S. cerevisiae; conditions: ITC; relative to TFKKTN (yWbp1) peptide
# How it was run: as §1
# [4] = molecular target: T3, S. cerevisiae …; experiment: pull-down
# [5] = molecular target: T4, S. cerevisiae …; experiment: pull-down
# [6] = molecular target: T4, S. cerevisiae …; experiment: ITC
# [7] = molecular target: T5, S. cerevisiae β′-COP N-terminal …; experiment: crystal structure
molecule,measurement,setting,value
yeast Wbp1 variant peptide TFKKSN,fold tighter binding than KKTN,[1],1.8 fold
TFKKSN,ratio of affinities of α‐COP and β′‐COP: factor by which the motif favours α‐COP,[2],2.2
same,binds more tightly than KKTN to β′‐COP by a factor,[3],1.8 fold
"RHLKSFFEAKKLV (domain or fragment, UniProt Q9BVK6 223-235, looked up) [GST fused to the cytoplasmic region of p25 (KKxx motif)]",binding result,[4],binds
same,binding result,[5],binds
EKEKSD [human Wbp1 (OST48) peptide EKEKSD],Kd,[6],3.4 µM
GARKLD [Scyl1 peptide GARKLD],Kd,[6],20.4 µM
AEKSHQE [Insig-2 peptide AEKSHQE],binding result,[6],binds
same,binding result,[7],binds
"KYKSRRSFIDEKKMP (domain or fragment, adenovirus, UniProt P68978 145-159, looked up) [GST fused to the cytoplasmic region of adenoviral E19 protein (KKxx motif)]",binding result,[4],binds
same,binding result,[5],binds
FEKVHVQ [porcine epidemic diarrhoea virus spike protein peptide FEKVHVQ],binding result,[7],binds
RRSFIDEKKMP [adenoviral E19 protein peptide RRSFIDEKKMP],Kd,[6],49 µM
TFKKTN [yeast Wbp1 peptide TFKKTN],Kd,[6],171 µM
IKTKLL [Emp47p peptide IKTKLL],Kd,[6],22.5 µM
PEKPHSD [Insig-1 peptide PEKPHSD],binding result,[6],binds
same,binding result,[7],binds
FEAKKLV [p25 peptide FEAKKLV],Kd,[6],27.7 µM
"RIRQEIIKTKLL (domain or fragment, yeast, UniProt P43555 434-445, looked up) [GST fused to the cytoplasmic region of Emp47p (KxKxx motif)]",binding result,[4],binds
same,binding result,[5],binds
